Experimental data as given in publication PMC10228170 (Journal of Pharmaceutical and Biomedical Analysis, 2023).
Like-named read-outs stand apart in the source and are kept apart here. Marks after values point to notes of the source that are not given here.

Experiments:
[1] = Pharmacokinetics of molnupiravir and NHC in rat blood and brain; format: in vivo; conditions: for concentration at 140 min: intravenous
How it was run: (§1)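 Male Sprague-Dawley rats (200 ± 50 g) were fasted 12 h and anaesthetised with urethane 1 g/kg i.p. A blood probe (1.2 cm) sat in the jugular vein and a brain probe (0.7 cm) in the striatum (+0.2 AP, +3.0 ML, −7.5 DV from bregma). Both were perfused with ACD at 2.0 µL/min. Test compound 100 mg/kg i.v. via femoral vein. Dialysates collected every 20 min for 6 h; UHPLC-MS/MS (MRM); noncompartmental parameters; AUC ratios; n = 6.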

[2] = format: in vivo; conditions: rat
How it was run: as §1

[3] = format: in vivo; conditions: male, Sprague-Dawley, rat, iv, 100 mg/kg
How it was run: as §1

[4] = prodrug molnupiravir, metabolized to NHC in vivo; cited from earlier work
[5] = male, Sprague-Dawley, rat, blood (microdialysate), iv, 100 mg/kg
[6] = male, Sprague-Dawley, rat, brain (striatum microdialysate), iv, 100 mg/kg
[7] = male, Sprague-Dawley, blood (microdialysate), iv, 100 mg/kg
[8] = male, Sprague-Dawley, blood dialysate, iv, 100 mg/kg
[9] = male, Sprague-Dawley, brain (striatum microdialysate), iv, 100 mg/kg
[10] = male, Sprague-Dawley, brain (striatum) dialysate, iv, 100 mg/kg
[11] = brain (striatum microdialysate)

## CC(C)C(=O)OC[C@H]1O[C@@H](n2ccc(NO)nc2=O)[C@H](O)[C@@H]1O [Molnupiravir, molnupiravir]
[1]; [5]
  AUC: 57200 ng·h/mL
  Cmax: 192000 ± 24100 ng/mL
  clearance: 32.1 ± 4.45 mL/min/kg
  half-life: 9 ± 2 min
[1]; male, Sprague-Dawley, rat, blood dialysate, 100 mg/kg
  concentration at 140 min: 49.2 ng/mL
[1]; male, Sprague-Dawley, rat, blood dialysate, iv, 100 mg/kg
  MRT: 18 min
[1]; [6]
  AUC: 318 ng·h/mL
  Cmax: 390 ± 100 ng/mL
  half-life: 10 ± 1 min
[1]; male, Sprague-Dawley, rat, brain (striatum) dialysate, 100 mg/kg
  concentration at 140 min: 103 ng/mL
[1]; male, Sprague-Dawley, rat, brain (striatum) dialysate, iv, 100 mg/kg
  MRT: 35 min
[1]; male, Sprague-Dawley, rat, brain (striatum) dialysate, iv, 100 mg/kg, Tmax, rat brain, molnupiravir 100 mg/kg i.v. alone
  Tmax: 40 min
[1]; rat blood, molnupiravir 100 mg/kg i.v.
  time of biotransformation of molnupiravir to NHC: ≤ 20 min
[1]; rat, molnupiravir 100 mg/kg i.v. alone
  AUCbrain/AUCblood (blood-to-brain transfer ratio): 0.005 ± 0.001^b
[2]; [7]
  MRT: 77 min
  clearance: 16 ± 1.28 mL/min/kg
[2]; [8]
  AUC: 110000 ng·h/mL
  Cmax: 199000 ± 17000 ng/mL
  half-life: 132 ± 32 min
[2]; [9]
  MRT: 238 min
  Tmax: 40 min
[2]; [10]
  AUC: 1790 ng·h/mL
  Cmax: 790 ± 220 ng/mL
  half-life: 148 ± 34 min
[2]; molnupiravir 100 mg/kg i.v. + BNPP 50 mg/kg i.v.
  AUCbrain/AUCblood (blood-to-brain transfer ratio): 0.02 ± 0.004^a
[3]; blood (microdialysate)
  AUC: 77400 ng·h/mL
  Cmax: 185000 ± 18700 ng/mL
  MRT: 29 min
  clearance: 21.7 ± 0.66 mL/min/kg
  half-life: 35 ± 10 min
[3]; [11]
  AUC: 755 ng·h/mL
  MRT: 53 min
  Tmax: 40 min
  half-life: 68 ± 22 min
[3]; brain (striatum) dialysate
  Cmax: 500 ± 90 ng/mL
[4]
  bioavailability: more than 90%
